Assay results as given in ChEMBL document CHEMBL4513216, “Probing the Open Global Health Chemical Diversity Library for Multistage-Active Starting Points for Next-Generation Antimalarials” (ACS Infect Dis, 2020).

Test: Toxicity liver stage against HepG2, at 10uM
Assay type: cell-based
Set-up: test concentration 10 uM, cell line HepG2-A16-CD81EGFP
Details: human, HepG2-A16-CD81EGFP cells; read-out: INHIBITION
Method in brief: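 Uninfected HepG2-A16-CD81EGFP cells, 3 × 10^3 per well, 1536-well, plated on prespotted compound at 10 μM final, parasite-free screening media added to match infected plates; puromycin 10 μM positive, DMSO 0.5% negative; run in parallel with 48 h PbLuc assay at 37 °C, 5% CO2; viability by CellTiter-Glo luminescence, normalized to controls.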

Structure (SMILES) | cytotoxicity at 10 µM
CS(=O)(=O)NCC(Cc1cccc(F)c1)N1CCNC1=O (stereo unspecified) | -2.91%
CCc1cccc(NC(=O)N2CCn3cnc(COC)c3C2)c1 | 5.35%
Cc1nc(O)cc(CNC(=O)CC[C@@H]2CCCN3CCCC[C@H]23)n1 | 1.87%
CN(CC(=O)NS(=O)(=O)c1ccsc1)Cc1ccccc1 | -5.1%
Cc1ncsc1C(=O)N1CCCC(c2noc(C(C)C)n2)C1 (stereo unspecified) | -2.04%
CCCc1noc(C2CCCCN2C(=O)C2CCCC2)n1 (stereo unspecified) | -35.8%
O=C(CCN1CCCC(CO)(CC2CC2)C1)NCc1cccc(Cl)c1 (stereo unspecified) | -1.07%
CCc1nccn1C1CCCN(C(=O)c2ccc3nncn3c2)C1 (stereo unspecified) | -12.7%
O=S(=O)(NC(CO)Cc1c[nH]c2ccccc12)c1cncc(F)c1 (stereo unspecified) | 12%
O=C(COc1cccc(Cl)c1)N1CCOCC1c1ncon1 (stereo unspecified) | -12.3%
O=C(c1cscn1)N1CC[C@@H]2[C@@H]1CCN2C1CCOC1 (stereo partly specified) | 4.19%
O=C(NCCN1CCNCC1)c1nc2ccccc2c(=O)[nH]1 | 8.19%
COc1ccc(CN[C@@H]2CO[C@H](CNC(=O)NC(C)C)[C@H]2O)cc1 | -4.7%
CCc1cccc(N2CCC(NC(=O)c3ccc(=O)[nH]n3)CC2)c1 | 5.8%
Cc1ccccc1C1CCCN1C(=O)CN1CC2(CCNCC2)OC1=O (stereo unspecified) | -11.1%
COCc1ncn2c1CN(C(=O)Nc1ccccc1)CC2 | 0.763%
O=C(NCCc1ccncc1)c1cccc(S(=O)(=O)N[C@@H]2CCNC2)c1 | 4.93%
COc1ccc(N(C)C(=O)c2cccc(S(C)(=O)=O)c2)cn1 | 7.36%
CC(C)Oc1cccc(C(=O)C2CCCN(C(=O)c3ncn[nH]3)C2)c1 (stereo unspecified) | -7.53%
c1cnc(NCc2cncc3c2CCN(Cc2cccs2)C3)nc1 | 7.33%
CN(Cc1ccon1)C(=O)C1CC(=O)N(Cc2ccncc2)C1 (stereo unspecified) | -0.368%
c1coc(CN2CCCn3c(nnc3Cn3cccc3)C2)c1 | -0.314%
c1ccc(-c2nc(CCNC3CCOC4(CCOCC4)C3)no2)cc1 (stereo unspecified) | 4.47%

Structure (SMILES) | cytotoxicity at 10 µM
Cc1ccccc1CSc1nc(N)cc(N2CCOCC(CO)C2)n1 (stereo unspecified) | -9.23%
CC(C)Oc1ccccc1NC(=O)N1CCC(n2cncn2)CC1 | -3.67%
CN1CCCC(CNC(=O)N(C)Cc2ccc(Cl)c(F)c2)C1 (stereo unspecified) | 1.36%
CC(=O)c1cccc(OCCCC(=O)N(C)C2CCN(C)CC2)c1 | 3.07%
CCC(=O)N1CCC(c2nc(C)ncc2-c2ccncc2)CC1 | 6.04%
Cc1csc(C2CCCCN2C(=O)c2cc(Cl)c[nH]2)n1 (stereo unspecified) | -6.73%
COCCNC(=O)c1sccc1N(C)S(=O)(=O)c1ccc(Cl)cc1 | 6.33%
Cc1nn(C)c(C)c1-c1ccc(=O)n(C(C)C(=O)NC2CCCC2)n1 (stereo unspecified) | 5.97%
CCOCCOc1ccc(S(=O)(=O)N2CCc3c(nc[nH]c3=O)C2)cc1 | -5.85%
Cc1nc(COC[C@@H]2CC[C@H]3[C@H](CCN3S(C)(=O)=O)O2)cs1 | 5.22%
COc1ccc(-c2nc(CN3CCc4cnc(C)nc4C3)no2)cc1 | -7.1%
O=S(=O)(NCCc1ccccc1C(F)(F)F)N1CCOCC1 | 9.08%
Cc1nc(C2CCN(C)CC2)cc(N2CCOc3ccc(Cl)cc3C2)n1 | -5.12%
CCOC(=O)Cn1ccc(O)c(Cc2ccc(Cl)cc2Cl)c1=O | 4.19%
CCOCC(=O)N1CCC(c2nc(-c3cccnn3)no2)CC1 | -3.3%
COCCCNC(=O)c1cc(-c2ccc(OC)cc2)nn1C | 1.54%
C[C@@H]1CN(c2ccc(Cl)cn2)C[C@@]1(O)C1CC1 | -2.81%
c1cncc(OCC2CN(Cc3ccsc3)Cc3nccn3C2)c1 (stereo unspecified) | -72.4%
Cc1cccc(C(C(=O)NCCCc2nnc3ccccn23)N(C)C)c1 (stereo unspecified) | -7.88%
CCc1c(C)sc(NC(=O)CN2CCN(CC)CC2)c1C(=O)OC | -11.1%
CC(NC(=O)NCCCN1CCCCCC1=O)c1nncn1C (stereo unspecified) | -0.734%
CCC(=O)Nc1ccc2c(c1)C1(CCOCC1)CN2CCOC | -99%
COc1ccccc1OCC(=O)Nc1ncccc1Cl | -3.61%

Structure (SMILES) | cytotoxicity at 10 µM
CCN(Cc1noc(C2CCC2)n1)C(=O)c1cn2ccsc2n1 | 5.44%
CCOc1ccccc1CN(CC)Cc1ccc(S(C)(=O)=O)cc1 | -4.6%
CN(C)[C@H]1CN(C(=O)CCc2cccc(F)c2)C[C@@H]1C1CC1 | -1.1%
Cc1cc(C)c2cc(CNCc3ccco3)c3nn(C)c(=O)n3c2c1 | -13.6%
O=C(CSc1nncs1)N1CCN(Cc2ccc(Cl)cc2)CC1 | 21.9%
c1cc2c(cc1OC[C@@H]1CCCN3CCCC[C@H]13)OCCO2 | -2.48%
Cc1c(CN2CCCC(C(=O)CCc3ccccc3)C2)cc(C#N)n1C (stereo unspecified) | -5.76%
Cc1nnc(CN2CCC(N(C)Cc3nnc(C4CC4)n3C)C2)o1 (stereo unspecified) | -5.36%
Cc1ccnc(C(NC(=O)c2ncoc2C)C2CC2)n1 (stereo unspecified) | 12.7%
CC(=O)N1CCN(C(=O)NCCCN(C)S(C)(=O)=O)CC1 | -7.33%
O=C(CNc1cccc(CC(F)(F)F)c1)NCc1ccco1 | -46.3%
CN(Cc1cc(-c2ccccc2)no1)Cc1nccn1C | -2.27%
O=C(CCc1cccs1)Nc1ccnn1C1CCS(=O)(=O)C1 (stereo unspecified) | -19.8%
Cc1c(C2CCOC(C)(C)C2)nc(N)c(C#N)c1-c1ccc(O)cc1 (stereo unspecified) | 22.8%
NC(=O)CSCC(=O)NCC1CCCC1 | 3.15%
CC(C)(C)CN[C@@H]1CO[C@H](CNC(=O)c2ccncc2)[C@H]1O | -2.5%
CCCNCc1cn(C)nc1-c1cccnc1 | 6.36%
O=C(CC1CCN(c2cccnn2)CC1)NCCO | 0.308%
CCCc1nc(CN(CC)C(=O)c2ccc3[nH]cnc3c2)no1 | 3.98%
CC(=O)OC1CN(c2nc3c(Cl)cccc3s2)C1 | -0.745%
Cc1cc(C)n(CC2CN(Cc3cnc(C)s3)CCO2)n1 (stereo unspecified) | -19.7%
COc1ccc(C(C)N2CCN(Cc3nccn3C)CC2)cc1Cl (stereo unspecified) | -8.31%
Cc1nc(Nc2ncc(C)s2)cc(C2CCCN2S(C)(=O)=O)n1 (stereo unspecified) | -37.6%

Structure (SMILES) | cytotoxicity at 10 µM
COC(=O)C(NC(=O)COC1CCCC1)c1cc(F)ccc1F (stereo unspecified) | -9.06%
Cc1ccc([C@@H]2CN(C(=O)c3ccc[nH]3)C[C@H]2NC(=O)C2CC2)cc1 | -21.5%
O=C1CCCN1Cc1nnc(SCc2ccc3c(c2)CCC3)o1 | 2.03%
CCCc1nc(Nc2cccc(C(N)=O)c2)c2c(n1)c(C)nn2CC | 3.31%
CC(=O)N1N=C(c2ccccc2)OC1C(=O)NCCC1=CCCCC1 (stereo unspecified) | 9.74%
CN(C)CC(=O)N1CCC2(CC1)COc1ccccc1S(=O)(=O)N(C)C2 | 0.0039%
CN1CCCC(Cc2ccnc3ccncc23)CC1 (stereo unspecified) | -0.336%
CN(Cc1ccncc1)Cc1nccn1Cc1ccccc1 | 12.5%
CC(C)Cc1cc(CNC(=O)c2ccccc2C2CCNC2)no1 (stereo unspecified) | -45.5%
CC(C)Oc1ncccc1CNC(=O)Nc1ccccn1 | -9.41%
CC(C)c1noc(CCNC(=O)N2CCSC(C(C)C)C2)n1 (stereo unspecified) | -2.65%
O=C(CCNCc1cc(O)c2cc(F)ccc2n1)N1CCCC1 | -49.3%
Cc1ccc(CN(CCCn2ccnc2)Cc2cc(F)ccc2F)s1 | -13.2%
CCn1c(-c2ccccc2)nn(CC(=O)NCCc2c[nH]cn2)c1=O | -2.99%
Cn1cc(CN2C[C@@H](F)[C@@H](OCc3nc4cnccc4[nH]3)C2)cn1 | 6.88%
CN(CCNC(=O)c1cccnc1)S(C)(=O)=O | -0.102%
CCc1ncc2c(n1)CN(CC(=O)Nc1ccncc1)CC2 | 0.0264%
CCSCc1ccc(C(=O)N2CCCN(CC(N)=O)CC2)cc1 | 10.5%
CCN(C(=O)CN1CCCC1c1cc(C)no1)c1ccccc1C (stereo unspecified) | -0.264%
COc1cc(NC(=O)C2CC(=O)N(c3cccc(Br)c3)C2)ncn1 (stereo unspecified) | 33.4%
CCc1csc(C2CCCN(C(=O)c3ccc(=O)n(C)n3)C2)n1 (stereo unspecified) | -44.1%
Cc1cc(C(=O)N2CCN(Cn3cc(Cl)cn3)CC2)c(C)o1 | 10.9%
O=c1[nH]nc2n1CCN(S(=O)(=O)c1ccccc1Cl)C2 | 3.61%

Structure (SMILES) | cytotoxicity at 10 µM
CCc1noc(C2CCCCN2C(=O)c2sccc2C)n1 (stereo unspecified) | 10.3%
CN(C)CC(C)(C)CN1CCC(c2ccnc(-c3cccc(O)c3)c2)C1 (stereo unspecified) | 3.36%
Cc1ccsc1CN(CCN(C)C)C(=O)c1cc2ccccc2[nH]1 | -139%
Cc1nc(C2CCCNC2)cc(N(C)CCc2ccccc2)n1 (stereo unspecified) | -1.36%
O=C(c1ccoc1)N1CC[C@H]2C[C@@H](c3nnc(C4CC4)o3)O[C@@H]2C1 | -101%
CC(C(=O)Nc1ccc(C#N)cc1)N1CCc2ccccc21 (stereo unspecified) | -1.5%
Cc1cccc(C2(CNC(=O)CCNS(C)(=O)=O)CCCC2)c1 | -5.92%
CNC(=O)CN1CCOCC2(CCCN(Cc3cccnc3)C2)C1 (stereo unspecified) | -6.02%
CCN1CCN(C)C(=O)C12CCN(Cc1cccc(C)c1)CC2 | -2.95%
Cc1ccc(-c2nc(CC3CCN(C)CC3)no2)cc1N1CCNC1=O | -11.8%
NC(=O)c1cc(C2CCCN(CCCOc3ccccc3)C2)n[nH]1 (stereo unspecified) | -12.1%
Cc1nn(C)cc1CNCc1ccc(N(C)C)cc1 | -11.9%
O=C(O)c1cc(-c2cccs2)nc2c(Br)cnn12 | -9.24%
CC(c1cccnc1)N(C)Cc1cc2cc3c(cc2[nH]c1=O)OCO3 (stereo unspecified) | 9.27%
CCN1CCN(C(=O)COc2ccc(CN(C)S(C)(=O)=O)cc2)CC1 | 3.3%
CCc1ncc2c(n1)CN(c1nccc(C3CCCC3)n1)C2 | -1.16%
O=S(=O)(NC1=NCN(CCc2cccs2)CN1)c1ccc(Br)cc1 | -2.35%
CC1CN(C)c2ccccc2CN1C(=O)c1cnsn1 (stereo unspecified) | 0.736%
C[C@@H](NCc1cccc(Cl)c1)c1onc(-c2ccccc2)c1C(=O)O | -4.98%
